{"source": "paper PMC4902274", "about": "(Hypertension, 2014)", "key": {"SH-SY5Y cells": {"system": "SH-SY5Y cells", "test": "Intracellular calcium / calcium influx in SH-SY5Y cells", "format": "cell-based, human", "conditions": "for inhibition of prorenin-induced calcium influx: 1 μmol/L inhibitor"}, "PRR": {"system": "PRR", "conditions": "cited from earlier work"}, "hypertensive RA mice [1]": {"system": "hypertensive RA mice", "conditions": "systemic enalapril; cited from earlier work"}, "ERK-1/2": {"system": "ERK-1/2", "conditions": "cited from earlier work"}, "diabetic nephropathy": {"system": "diabetic nephropathy", "conditions": "cited from earlier work"}, "prorenin": {"system": "prorenin", "conditions": "cited from earlier work"}, "[2]": {"system": "ERK-1/2 phosphorylation, Neuro-2A cells", "test": "ERK-1/2 phosphorylation in Neuro-2A cells", "format": "cell-based, mouse", "how_it_was_run": "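Neuro-2A cells were kept in serum-free medium overnight, then pretreated with losartan 10 μmol/L for 30 minutes. They were then exposed for 15 minutes to prorenin (4 nmol/L), HRP (1 μmol/L) or test peptide (1 μmol/L). Total and phosphorylated ERK-1/2 were measured by Western blot. PRR knockdown cells were transfected with AAV-PRR-shRNA for 3 days.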"}, "[3]": {"system": "spontaneously hypertensive rats", "conditions": "cited from earlier work"}, "[4]": {"system": "diabetic hypertensive rats", "conditions": "cited from earlier work"}, "hypertensive RA mice [5]": {"system": "hypertensive RA mice", "test": "Acute intracerebroventricular infusion, BP in renin-angiotensinogen", "format": "in vivo, mouse", "conditions": "losartan 3 mmol/L, 10-minute icv infusion, n=4", "how_it_was_run": "(§1)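 Test compound, scrambled peptide (1 mmol/L, control) or losartan was infused intracerebroventricularly over 10 minutes into hypertensive mice. BP was traced in real time before, during and after the infusion. The read-out was change in mean arterial pressure (ΔMAP).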"}, "[6]": {"system": "prorenin-induced hypertension, C57Bl/6J mice", "conditions": "cited from earlier work"}, "[7]": {"system": "DOCA-salt hypertensive mice", "format": "in vivo, mouse", "conditions": "losartan 3 mmol/L, 10-minute icv infusion, n=5", "how_it_was_run": "as §1"}, "normotensive SHAM mice": {"system": "normotensive SHAM mice", "test": "Acute intracerebroventricular infusion, BP in normotensive SHAM mice", "format": "in vivo, mouse", "conditions": "icv PRO20 1 mmol/L or losartan 3 mmol/L, n=4"}, "[8]": {"system": "DOCA-salt hypertension, mice", "conditions": "icv infusion of losartan; cited from earlier work"}, "[9]": {"target": "(pro)renin receptor (PRR), human brain (Homo sapiens, UniProt O75787)", "sequence (O75787 17-350)": "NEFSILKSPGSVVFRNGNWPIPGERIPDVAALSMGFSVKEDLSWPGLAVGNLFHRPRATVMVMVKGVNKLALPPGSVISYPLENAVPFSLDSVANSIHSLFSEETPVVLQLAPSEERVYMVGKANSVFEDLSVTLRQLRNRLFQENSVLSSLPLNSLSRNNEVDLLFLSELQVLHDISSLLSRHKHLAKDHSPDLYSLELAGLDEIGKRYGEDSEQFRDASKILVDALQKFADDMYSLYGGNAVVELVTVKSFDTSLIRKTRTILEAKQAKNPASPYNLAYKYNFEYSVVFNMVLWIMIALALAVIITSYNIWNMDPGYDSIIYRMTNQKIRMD", "test": "PRO20-FITC fluorescence binding to human brain sections", "conditions": "PRO20-FITC 1 nmol/L, unlabeled human prorenin 1 μmol/L, human PVN", "how_it_was_run": "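Human PVN sections were incubated with FITC-labelled test peptide, 1 nmol/L with or without unlabelled human prorenin 1 μmol/L. For a concentration series (0.2, 0.5, 1, 2, 5 nmol/L), n=5–6 per concentration. Nuclei were stained with DAPI. Relative fluorescence units were total fluorescence density minus background in each image.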"}, "[10]": {"system": "plasminogen-activator inhibitor 1 release", "conditions": "prorenin 4 nmol/L; cited from earlier work"}, "[11]": {"target": "(pro)renin receptor (PRR), mouse brain (Mus musculus, UniProt Q9CYN9)", "sequence (Q9CYN9 18-350)": "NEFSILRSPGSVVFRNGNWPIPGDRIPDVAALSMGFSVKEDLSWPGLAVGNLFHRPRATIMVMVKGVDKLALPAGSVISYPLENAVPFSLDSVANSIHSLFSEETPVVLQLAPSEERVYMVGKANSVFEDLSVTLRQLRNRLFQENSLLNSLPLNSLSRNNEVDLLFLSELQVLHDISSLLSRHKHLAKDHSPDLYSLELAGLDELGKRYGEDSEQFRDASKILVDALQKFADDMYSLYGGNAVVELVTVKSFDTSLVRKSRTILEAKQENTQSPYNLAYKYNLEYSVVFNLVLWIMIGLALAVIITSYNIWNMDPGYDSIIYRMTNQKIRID", "test": "PRO20-FITC fluorescence binding to mouse brain sections", "conditions": "PRO20-FITC 5 nmol/L, unlabeled mouse prorenin 1 μmol/L, mouse PVN", "how_it_was_run": "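Mouse PVN sections were incubated with FITC-labelled test peptide, 5 nmol/L with or without unlabelled mouse prorenin 1 μmol/L. For a concentration series (1, 2, 5, 10, 20 nmol/L), n=5–6 per concentration. PVN from neuron-specific PRR-knockout mice was also examined. Nuclei were stained with DAPI. Relative fluorescence units were total fluorescence density minus background per image.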"}, "[12]": {"system": "prorenin-induced hypertension, C57Bl/6J mice", "test": "Pressor response to acute intracerebroventricular infusion of mouse prorenin", "format": "in vivo", "conditions": "mouse prorenin 2.4 μmol/L + scrambled peptide 100 μmol/L, 3 μL/min for 10 minutes, icv"}, "[13]": {"conditions": "human prorenin 4 nmol/L, n=7–11/group"}}, "data": [{"molecule": "Nc1ncnc2c1ncn2[C@@H]1O[C@H](COP(=O)(O)OP(=O)(O)OP(=O)(O)O)[C@@H](O)[C@H]1O", "note": "[ATP]", "values": [{"measurement": "intracellular calcium in SH-SY5Y cells", "setting": "SH-SY5Y cells; ATP 1 μmol/L, Fluo-4-AM, n=7–11/group", "result": "increased intracellular calcium"}]}, {"molecule": "COCCCOc1cc(C[C@@H](C[C@H](N)[C@@H](O)C[C@H](C(=O)NCC(C)(C)C(N)=O)C(C)C)C(C)C)ccc1OC", "note": "[aliskiren]", "values": [{"measurement": "effect on renin or prorenin binding to the PRR", "setting": "PRR", "result": "does not alter renin or prorenin binding to the PRR"}]}, {"molecule": "CCOC(=O)[C@H](CCc1ccccc1)N[C@@H](C)C(=O)N1CCC[C@H]1C(=O)O", "note": "[enalapril]", "values": [{"measurement": "effect on BP in RA mice, systemic", "setting": "hypertensive RA mice [1]", "result": "did not normalize BP"}]}, {"molecule": "Ang II: major bioactive peptide of the RAS", "values": [{"measurement": "intracellular calcium in SH-SY5Y cells", "setting": "SH-SY5Y cells; Ang II 10 nmol/L, Fluo-4-AM, n=7–11/group", "result": "increased intracellular calcium levels"}]}, {"molecule": "RILLKKMPSV [HRP]", "values": [{"measurement": "ERK-1/2 phosphorylation in the retina", "setting": "ERK-1/2", "result": "increases phosphorylation of extracellular signal–regulated protein kinase 1 and 2"}, {"measurement": "effect on diabetic nephropathy in rats", "setting": "diabetic nephropathy; development", "result": "prevent the development of diabetic nephropathy in rats without affecting hyperglycemia"}, {"measurement": "effect on established diabetic nephropathy in rats", "setting": "diabetic nephropathy; established", "result": "induce regression of established diabetic nephropathy"}, {"measurement": "conformational change and nonproteolytic activation of prorenin on binding to PRR", "setting": "prorenin", "result": "inhibits the conformational change and nonproteolytic activation of prorenin"}, {"measurement": "inhibition of binding of prorenin to the PRR", "setting": "PRR", "result": "no direct inhibitory effect on the binding of prorenin to the PRR"}, {"measurement": "phosphorylated ERK-1/2 levels, peptide alone", "setting": "[2]; PRO20 or HRP alone, 1 μmol/L, 15 minutes, losartan 10 μmol/L", "result": "unaffected"}, {"measurement": "effect on cardiac fibrosis", "setting": "[3]", "result": "attenuates the development of cardiac fibrosis"}, {"measurement": "effect on beneficial effects of aliskiren on vascular dysfunction", "setting": "[4]", "result": "counteracts the beneficial effects of aliskiren"}]}, {"molecule": "C[C@H](CS)C(=O)N1CCC[C@H]1C(=O)O", "note": "[captopril]", "values": [{"measurement": "inhibition of prorenin-induced calcium influx", "setting": "SH-SY5Y cells; [13]", "result": "completely blocked"}]}, {"molecule": "CCCCc1nc(Cl)c(CO)n1Cc1ccc(-c2ccccc2-c2nn[nH]n2)cc1", "note": "[losartan]", "values": [{"measurement": "effect on mean arterial BP (MAP)", "setting": "hypertensive RA mice [5]", "result": "reduced mean arterial BP"}, {"measurement": "effect on prorenin-induced hypertension", "setting": "[6]; icv infusion of losartan", "result": "abolishes prorenin-induced hypertension"}, {"measurement": "inhibition of prorenin-induced calcium influx", "setting": "SH-SY5Y cells; [13]", "result": "completely blocked"}, {"measurement": "inhibition of Ang II-induced intracellular calcium increase", "setting": "SH-SY5Y cells; losartan 1 μmol/L vs Ang II 10 nmol/L, n=7–11/group", "result": "blocked"}, {"measurement": "effect on mean arterial BP (MAP)", "setting": "[7]", "result": "reduced mean arterial BP"}, {"measurement": "effect on MAP in normotensive mice", "setting": "normotensive SHAM mice", "result": "did not alter MAP"}, {"measurement": "inhibition of prorenin-induced ERK-1/2 phosphorylation", "setting": "[2]; losartan, prorenin", "result": "partially blocked"}, {"measurement": "effect on development of DOCA-salt hypertension", "setting": "[8]", "result": "totally prevents the development of DOCA-salt hypertension"}]}, {"molecule": "human prorenin: unlabeled human prorenin (protein, UniProt P00797 24-406, looked up, pro-form) pro-form: LPTDTTTFKRIFLKRMPSIRESLKERGVDMARLGPEWSQPMKRLTLGNTTSSVILTNYMDTQYYGEIGIGTPPQTFKVVFDTGSSNVWVPSSKCSRLYTACVYHKLFDASDSSSYKHNGTELTLRYSTGTVSGFLSQDIITVGGITVTQMFGEVTEMPALPFMLAEFDGVVGMGFIEQAIGRVTPIFDNIISQGVLKEDVFSFYYNRDSENSQSLGGQIVLGGSDPQHYEGNFHYINLIKTGVWQIQMKGVSVGSSTLLCEDGCLALVDTGASYISGSTSSIEKLMEALGAKKRLFDYVVKCNEGPTLPDISFHLGGKEYTLTSADYVFQESYSSKKLCTLAIHAMDIPPPTGPTWALGATFIRKFYTEFDRRNNRIGFALAR", "values": [{"measurement": "intracellular calcium in SH-SY5Y cells", "setting": "SH-SY5Y cells; [13]", "result": "increased neuronal intracellular calcium"}, {"measurement": "calcium influx induced relative to Ang II", "setting": "SH-SY5Y cells; human prorenin vs Ang II, SH-SY5Y cells", "result": "to a degree similar to that of Ang II"}, {"measurement": "inhibition of PRO20-FITC binding by unlabeled prorenin", "setting": "[9]", "result": "eliminated PRO20-FITC binding"}]}, {"molecule": "prorenin: prorenin; species not stated at the place (protein, UniProt P00797 24-406, looked up, pro-form) pro-form: LPTDTTTFKRIFLKRMPSIRESLKERGVDMARLGPEWSQPMKRLTLGNTTSSVILTNYMDTQYYGEIGIGTPPQTFKVVFDTGSSNVWVPSSKCSRLYTACVYHKLFDASDSSSYKHNGTELTLRYSTGTVSGFLSQDIITVGGITVTQMFGEVTEMPALPFMLAEFDGVVGMGFIEQAIGRVTPIFDNIISQGVLKEDVFSFYYNRDSENSQSLGGQIVLGGSDPQHYEGNFHYINLIKTGVWQIQMKGVSVGSSTLLCEDGCLALVDTGASYISGSTSSIEKLMEALGAKKRLFDYVVKCNEGPTLPDISFHLGGKEYTLTSADYVFQESYSSKKLCTLAIHAMDIPPPTGPTWALGATFIRKFYTEFDRRNNRIGFALAR", "values": [{"measurement": "Ang II-dependent plasminogen-activator inhibitor 1 release", "setting": "[10]", "result": "increased Ang II–dependent plasminogen-activator inhibitor 1 release"}, {"measurement": "ERK-1/2 phosphorylation", "setting": "[2]; prorenin alone, serum-free medium", "result": "markedly increased ERK-1/2 phosphorylation"}]}, {"molecule": "mouse prorenin: unlabeled mouse prorenin (protein, UniProt P06281 22-402, looked up, pro-form) pro-form: LPTRTATFERIPLKKMPSVREILEERGVDMTRLSAEWGVFTKRPSLTNLTSPVVLTNYLNTQYYGEIGIGTPPQTFKVIFDTGSANLWVPSTKCSRLYLACGIHSLYESSDSSSYMENGSDFTIHYGSGRVKGFLSQDSVTVGGITVTQTFGEVTELPLIPFMLAKFDGVLGMGFPAQAVGGVTPVFDHILSQGVLKEEVFSVYYNRGSHLLGGEVVLGGSDPQHYQGNFHYVSISKTDSWQITMKGVSVGSSTLLCEEGCAVVVDTGSSFISAPTSSLKLIMQALGAKEKRIEEYVVNCSQVPTLPDISFDLGGRAYTLSSTDYVLQYPNRRDKLCTLALHAMDIPPPTGPVWVLGATFIRKFYTEFDRHNNRIGFALAR", "values": [{"measurement": "BP in conscious wild-type mice", "setting": "[6]; icv mouse prorenin 2.4 μmol/L, conscious wild-type C57Bl/6J mice", "result": "increases BP"}, {"measurement": "inhibition of PRO20-FITC binding by unlabeled prorenin", "setting": "[11]", "result": "completely blocked"}, {"measurement": "BP during intracerebroventricular infusion of prorenin", "setting": "[12]", "result": "induced a rapid increase in BP"}]}]}
